Test results taken from BindingDB's records for doi:10.1021/acs.jmedchem.8b01912 (Monash University, 2019).

Biological target: T1, fMet-Leu-Phe receptor (Homo sapiens, UniProt P21462)
T1 sequence (P21462 whole entry): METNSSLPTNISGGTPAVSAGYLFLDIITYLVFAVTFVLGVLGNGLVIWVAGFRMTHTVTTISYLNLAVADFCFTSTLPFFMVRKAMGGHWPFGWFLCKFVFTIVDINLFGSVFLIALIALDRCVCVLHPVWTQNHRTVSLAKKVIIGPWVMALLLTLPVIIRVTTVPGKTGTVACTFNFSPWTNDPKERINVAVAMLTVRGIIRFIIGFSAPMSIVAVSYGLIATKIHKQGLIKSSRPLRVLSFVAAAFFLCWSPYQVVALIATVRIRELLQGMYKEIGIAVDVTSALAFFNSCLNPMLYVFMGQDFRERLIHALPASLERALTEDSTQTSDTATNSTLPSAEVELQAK
Assay: Biased agonist activity at human FPR1 expressed in FlpIn-CHO cells assessed as intracellular calcium mobilization by Fluo-4-AM dye based fluorescence assay
Procedure, shortened: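 Agonist transduction coefficients (Log(τ/KA)) for each signaling output estimated with an extension of the Black-Leff operational model. Values normalized to a reference ligand and to Ca2+ mobilization as reference pathway, giving ΔLog(τ/KA) and Log(bias factors). Data are mean ± SEM of 4 independent experiments, each performed in duplicate.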

CCCCC(C(=O)Nc1ccc(Cl)cc1)n1nc(C)cc(Cc2ccccc2OC)c1=O (stereo unspecified)
EC50: 891 nM
